# Published values of several laboratories.
# Protocols differ between the studies behind these lines.
# Effect on: haemolysis
# Host: human
SMILES,concentration,time,pH,haemolysis [%]
CCN(CC)CCCC(C)Nc1ccnc2cc(Cl)ccc12 (stereo not shown),100 mM,45 min,,28.7
C=C1CC[C@@H]2[C@](C)(CCC[C@]2(C)C(=O)O)[C@H]1CC/C(C)=C/C(=O)O,350 µg/mL,3 h,,50
NCCc1ccc(Oc2ccc(-c3noc(-c4ccc(O)cc4)n3)cc2)cc1,4 µg/mL,1 h,,2.5
Fc1ccc(-c2csc(NN=Cc3cccs3)n2)cc1,10 µM,30 min,pH 7.4,11.4
OC(Cn1cncn1)(Cn1cncn1)c1ccc(F)cc1F,2 µg/mL,1 h,,3.79
CCCCCCCCCCCCNCc1ccc(CNC(=O)c2csc3nc[nH]c(=O)c23)cc1,100 µM,1 h,,~3
c1ccc(CN(CCN(Cc2ccccn2)Cc2ccccn2)Cc2ccccn2)nc1,200 µM,1 h,pH 7.2,≤ 1
Cc1ccc(C=NNc2nc(-c3ccc(F)cc3)cs2)o1,10 µM,30 min,pH 7.4,1.2
O=C(O)CN(CCN(CC(=O)O)CC(=O)O)CC(=O)O,200 µM,1 h,pH 7.2,≤ 1
Cc1ccc(C=NNc2nc(-c3ccc(F)cc3)cs2)c(Br)c1,100 µM,30 min,pH 7.4,31.6
C=C1CC[C@@H]2C(C)(C)CCC[C@@]2(C)[C@@H]1CC/C(C)=C/C(=O)OC,500 µg/mL,3 h,,50
C[C@@H]1[C@H](O)[C@@H](C)/C=C/C=C/C=C/C=C/C=C/C=C/C=C/[C@H](O[C@@H]2O[C@H](C)[C@@H](O)[C@H](N)[C@@H]2O)C[C@@H]2O[C@](O)(C[C@@H](O)C[C@@H](O)[C@H](O)CC[C@@H](O)C[C@@H](O)CC(=O)O[C@H]1C)C[C@H](O)[C@H]2C(=O)O,8 µg/mL,1 h,,102
Oc1ccc(Cl)cc1C=NNc1nc(-c2ccc(F)cc2)cs1,10 µM,30 min,pH 7.4,3.11
